Data as given in the M2OR odorant receptor database.
Residue numbers refer to the chain shown, from its start.

What was measured:
Conditions in all cases: stereoisomer not certain
OR51B5 (Homo sapiens) = biological target: T1, OR51B5 (Homo sapiens) (UniProt Q9H339)
T1 sequence (whole entry): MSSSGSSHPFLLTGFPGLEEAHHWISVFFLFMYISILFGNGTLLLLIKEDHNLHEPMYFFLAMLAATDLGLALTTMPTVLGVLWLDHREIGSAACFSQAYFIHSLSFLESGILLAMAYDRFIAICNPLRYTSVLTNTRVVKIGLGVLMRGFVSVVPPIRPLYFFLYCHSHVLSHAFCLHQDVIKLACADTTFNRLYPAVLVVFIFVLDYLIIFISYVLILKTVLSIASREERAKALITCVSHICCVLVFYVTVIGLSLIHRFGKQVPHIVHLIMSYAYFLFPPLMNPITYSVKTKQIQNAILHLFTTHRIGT
Procedure, shortened: (§1)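 Each entry records the cell line, G-protein, co-transfected protein and tags used. Methods varied with the source, often transient luciferase assays in mammalian cell lines. A receptor–molecule pair is called responsive (active) if the original authors judged its signal statistically different from baseline and non-responsive (inactive) otherwise.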

OR4N2 = test system: T2, OR4N2
T2 sequence (whole entry): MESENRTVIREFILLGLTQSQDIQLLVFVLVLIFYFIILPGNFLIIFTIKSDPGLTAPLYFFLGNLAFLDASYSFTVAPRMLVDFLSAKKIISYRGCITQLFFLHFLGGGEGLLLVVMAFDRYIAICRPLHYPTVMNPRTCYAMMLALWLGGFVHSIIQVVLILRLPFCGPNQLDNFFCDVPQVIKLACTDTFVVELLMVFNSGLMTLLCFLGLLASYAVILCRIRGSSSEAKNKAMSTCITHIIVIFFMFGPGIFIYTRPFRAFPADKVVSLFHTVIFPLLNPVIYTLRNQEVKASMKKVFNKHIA
Procedure, shortened: as §1

OR4N4 (Homo sapiens) = biological target: T3, OR4N4 (Homo sapiens) (UniProt Q8N0Y3)
T3 sequence (whole entry): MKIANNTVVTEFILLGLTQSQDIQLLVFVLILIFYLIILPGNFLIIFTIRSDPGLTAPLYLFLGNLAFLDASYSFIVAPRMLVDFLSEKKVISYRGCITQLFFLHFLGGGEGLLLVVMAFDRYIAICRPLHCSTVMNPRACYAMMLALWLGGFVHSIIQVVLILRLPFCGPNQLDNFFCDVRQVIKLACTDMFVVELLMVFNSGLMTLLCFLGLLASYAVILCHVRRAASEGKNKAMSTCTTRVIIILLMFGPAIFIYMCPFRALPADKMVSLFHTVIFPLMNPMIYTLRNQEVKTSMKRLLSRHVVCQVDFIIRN
Procedure, shortened: as §1

OR4N5 (Homo sapiens) = biological target: T4, OR4N5 (Homo sapiens) (UniProt Q8IXE1)
T4 sequence (whole entry): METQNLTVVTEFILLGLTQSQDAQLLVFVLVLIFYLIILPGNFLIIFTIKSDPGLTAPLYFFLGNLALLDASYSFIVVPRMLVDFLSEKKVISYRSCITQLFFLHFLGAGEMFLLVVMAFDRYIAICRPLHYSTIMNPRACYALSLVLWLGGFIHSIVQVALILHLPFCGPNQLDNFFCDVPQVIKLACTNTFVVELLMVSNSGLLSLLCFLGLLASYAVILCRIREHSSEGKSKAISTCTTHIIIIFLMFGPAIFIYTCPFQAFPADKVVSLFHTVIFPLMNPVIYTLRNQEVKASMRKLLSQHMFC
Procedure, shortened: as §1

OR4P4 (Homo sapiens) = biological target: T5, OR4P4 (Homo sapiens) (UniProt Q8NGL7)
T5 sequence (whole entry): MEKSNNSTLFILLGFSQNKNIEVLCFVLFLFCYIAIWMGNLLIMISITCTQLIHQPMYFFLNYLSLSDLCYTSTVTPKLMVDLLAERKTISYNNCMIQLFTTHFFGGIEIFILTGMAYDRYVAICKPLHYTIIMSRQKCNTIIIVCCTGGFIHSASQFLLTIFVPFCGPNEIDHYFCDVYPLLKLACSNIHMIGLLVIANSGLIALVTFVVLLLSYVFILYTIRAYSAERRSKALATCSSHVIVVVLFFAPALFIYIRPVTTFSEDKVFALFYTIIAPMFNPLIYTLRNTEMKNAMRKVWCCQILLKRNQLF
Procedure, shortened: as §1

OR4Q3 (Homo sapiens) = biological target: T6, OR4Q3 (Homo sapiens) (UniProt Q8NH05)
T6 sequence (whole entry): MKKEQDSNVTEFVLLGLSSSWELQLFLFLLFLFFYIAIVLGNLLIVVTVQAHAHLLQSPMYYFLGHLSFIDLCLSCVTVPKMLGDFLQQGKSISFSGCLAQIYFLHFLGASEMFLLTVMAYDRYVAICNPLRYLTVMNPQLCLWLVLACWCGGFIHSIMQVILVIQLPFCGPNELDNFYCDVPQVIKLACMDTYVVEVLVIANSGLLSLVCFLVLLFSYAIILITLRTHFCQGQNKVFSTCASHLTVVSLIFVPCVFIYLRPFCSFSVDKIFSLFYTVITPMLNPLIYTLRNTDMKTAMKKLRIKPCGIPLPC
Procedure, shortened: as §1

OR4Q3 T135A = test system: T7, OR4Q3 T135A
T7 sequence (whole entry): T6 sequence (whole entry) with T135A
Procedure, shortened: as §1

OR4S1 (Homo sapiens) = biological target: T8, OR4S1 (Homo sapiens) (UniProt Q8NGB4)
T8 sequence (whole entry): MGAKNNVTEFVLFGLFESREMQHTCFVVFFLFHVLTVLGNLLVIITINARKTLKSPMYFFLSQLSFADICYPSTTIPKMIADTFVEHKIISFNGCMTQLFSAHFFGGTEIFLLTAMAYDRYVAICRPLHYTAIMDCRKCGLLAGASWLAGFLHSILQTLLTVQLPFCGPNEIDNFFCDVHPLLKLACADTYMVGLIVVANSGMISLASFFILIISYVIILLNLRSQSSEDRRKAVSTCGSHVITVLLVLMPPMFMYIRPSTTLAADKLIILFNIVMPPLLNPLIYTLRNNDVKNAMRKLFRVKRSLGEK
Procedure, shortened: as §1

OR4S2 (Homo sapiens) = biological target: T9, OR4S2 (Homo sapiens) (UniProt Q8NH73)
T9 sequence (whole entry): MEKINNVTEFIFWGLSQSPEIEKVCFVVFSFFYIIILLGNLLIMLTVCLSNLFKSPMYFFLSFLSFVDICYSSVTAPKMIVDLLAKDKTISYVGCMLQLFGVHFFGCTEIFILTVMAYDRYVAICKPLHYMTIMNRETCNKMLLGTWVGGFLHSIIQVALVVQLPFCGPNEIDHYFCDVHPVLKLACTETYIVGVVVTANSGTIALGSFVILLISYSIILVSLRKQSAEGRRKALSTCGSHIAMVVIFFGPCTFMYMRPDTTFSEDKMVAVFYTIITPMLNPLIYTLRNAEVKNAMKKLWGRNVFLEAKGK
Procedure, shortened: as §1

OR4X1 (Homo sapiens) = biological target: T10, OR4X1 (Homo sapiens) (UniProt Q8NH49)
T10 sequence (whole entry): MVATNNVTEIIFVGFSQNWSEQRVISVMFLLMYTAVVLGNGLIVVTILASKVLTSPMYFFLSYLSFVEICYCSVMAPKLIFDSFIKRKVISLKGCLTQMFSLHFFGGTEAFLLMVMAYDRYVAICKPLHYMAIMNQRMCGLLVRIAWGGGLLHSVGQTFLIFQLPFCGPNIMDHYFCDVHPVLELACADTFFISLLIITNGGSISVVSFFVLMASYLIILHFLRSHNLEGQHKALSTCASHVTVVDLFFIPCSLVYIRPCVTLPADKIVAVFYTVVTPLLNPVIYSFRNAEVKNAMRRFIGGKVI
Procedure, shortened: as §1

OR4X2 (Homo sapiens) = biological target: T11, OR4X2 (Homo sapiens) (UniProt Q8NGF9)
T11 sequence (whole entry): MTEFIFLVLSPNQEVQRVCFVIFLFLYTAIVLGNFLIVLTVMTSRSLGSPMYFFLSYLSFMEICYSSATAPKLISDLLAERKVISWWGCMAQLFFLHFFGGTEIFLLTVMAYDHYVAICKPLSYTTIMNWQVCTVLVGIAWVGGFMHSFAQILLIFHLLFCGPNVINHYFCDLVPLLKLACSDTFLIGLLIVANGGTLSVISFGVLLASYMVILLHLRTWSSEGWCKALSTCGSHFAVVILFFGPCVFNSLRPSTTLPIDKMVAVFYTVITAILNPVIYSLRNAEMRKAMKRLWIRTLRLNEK
Procedure, shortened: as §1

OR51A2 (Homo sapiens) = biological target: T12, OR51A2 (Homo sapiens) (UniProt Q8NGJ7)
T12 sequence (whole entry): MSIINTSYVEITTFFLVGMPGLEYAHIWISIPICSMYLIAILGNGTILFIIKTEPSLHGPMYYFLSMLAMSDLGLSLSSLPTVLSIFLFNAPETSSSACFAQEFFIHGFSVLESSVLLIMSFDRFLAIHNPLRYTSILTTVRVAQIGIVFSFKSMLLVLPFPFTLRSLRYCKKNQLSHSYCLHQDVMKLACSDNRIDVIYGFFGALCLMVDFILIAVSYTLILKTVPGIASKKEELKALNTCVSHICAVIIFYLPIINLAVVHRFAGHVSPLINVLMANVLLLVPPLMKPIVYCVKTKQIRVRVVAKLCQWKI
Procedure, shortened: as §1

OR51A4 (Homo sapiens) = biological target: T13, OR51A4 (Homo sapiens) (UniProt Q8NGJ6)
T13 sequence (whole entry): T12 sequence (whole entry) with G59E, T94I, S97N, S167N, P227L, E235Q, G267R, M288T, K289N, W311R
Procedure, shortened: as §1

OR51A7 (Homo sapiens) = biological target: T14, OR51A7 (Homo sapiens) (UniProt Q8NH64)
T14 sequence (whole entry): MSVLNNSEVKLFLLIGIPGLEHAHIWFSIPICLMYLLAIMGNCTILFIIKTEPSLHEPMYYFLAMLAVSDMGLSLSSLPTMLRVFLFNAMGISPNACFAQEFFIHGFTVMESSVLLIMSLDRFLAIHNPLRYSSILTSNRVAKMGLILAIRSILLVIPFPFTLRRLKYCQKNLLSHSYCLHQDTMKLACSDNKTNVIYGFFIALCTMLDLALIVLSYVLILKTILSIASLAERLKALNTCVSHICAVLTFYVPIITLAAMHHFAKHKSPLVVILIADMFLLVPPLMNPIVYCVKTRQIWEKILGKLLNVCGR
Procedure, shortened: as §1

OR51B2 (Homo sapiens) = biological target: T15, OR51B2 (Homo sapiens) (UniProt Q9Y5P1)
T15 sequence (whole entry): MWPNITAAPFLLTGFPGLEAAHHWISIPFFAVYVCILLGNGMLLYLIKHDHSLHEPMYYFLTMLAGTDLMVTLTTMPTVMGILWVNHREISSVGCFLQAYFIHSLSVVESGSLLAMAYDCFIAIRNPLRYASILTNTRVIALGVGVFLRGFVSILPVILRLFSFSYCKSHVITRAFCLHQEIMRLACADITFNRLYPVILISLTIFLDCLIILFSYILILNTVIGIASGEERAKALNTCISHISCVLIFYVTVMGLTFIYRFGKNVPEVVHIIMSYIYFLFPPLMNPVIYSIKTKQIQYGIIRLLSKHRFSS
Procedure, shortened: as §1

OR51B4 (Homo sapiens) = biological target: T16, OR51B4 (Homo sapiens) (UniProt Q9Y5P0)
T16 sequence (whole entry): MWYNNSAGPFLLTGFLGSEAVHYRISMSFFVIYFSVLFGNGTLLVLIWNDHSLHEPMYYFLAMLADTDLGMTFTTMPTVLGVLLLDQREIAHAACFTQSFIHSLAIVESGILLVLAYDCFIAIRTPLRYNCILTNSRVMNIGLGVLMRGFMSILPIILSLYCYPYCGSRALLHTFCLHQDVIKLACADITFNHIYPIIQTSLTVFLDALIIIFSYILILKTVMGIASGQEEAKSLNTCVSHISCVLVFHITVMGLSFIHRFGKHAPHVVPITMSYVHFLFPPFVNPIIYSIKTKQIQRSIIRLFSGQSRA
Procedure, shortened: as §1

OR51B6 (Homo sapiens) = biological target: T17, OR51B6 (Homo sapiens) (UniProt Q9H340)
T17 sequence (whole entry): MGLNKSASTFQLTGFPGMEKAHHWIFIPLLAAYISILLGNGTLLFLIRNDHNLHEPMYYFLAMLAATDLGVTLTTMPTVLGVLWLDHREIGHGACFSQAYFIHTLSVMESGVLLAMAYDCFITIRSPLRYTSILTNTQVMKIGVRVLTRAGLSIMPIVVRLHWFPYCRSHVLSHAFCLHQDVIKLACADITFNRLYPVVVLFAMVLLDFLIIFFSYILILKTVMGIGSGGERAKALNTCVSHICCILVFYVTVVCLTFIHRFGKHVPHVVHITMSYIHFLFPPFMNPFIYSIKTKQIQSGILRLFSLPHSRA
Procedure, shortened: as §1

Measured: odorant receptor agonist call

CCCCCCCCO
inactive: OR51B5 (Homo sapiens)

CC1=C(O)C(=O)OC1C (configuration not stated)
inactive: all assays above

CCCCCCCCCCCCCCCC(=O)OC
inactive: OR51B5 (Homo sapiens)

CCCCC(S)C(C)CO (configuration not stated)
not listed: OR4N2 | OR4Q3 T135A
inactive: all other assays above

CCC(O)CC
inactive: OR51B5 (Homo sapiens)

CCCCCC(=O)C(C)C(C)=O (configuration not stated)
not listed: OR4N2 | OR4Q3 T135A
inactive: all other assays above

CCCCCCC=CCCC=O
inactive: all assays above
